Laboratory results as given in ChEMBL document CHEMBL1127706, “HIV-inhibitory natural products. 11. Comparative studies of sulfated sterols from marine invertebrates” (J Med Chem, 1994).

Key:
CCRF-CEM [1] = test: Effective concentration for cytoprotective effect against HIV-1 infection in CEM cells; No protection of cells to HIV-induced Killing; assay type: functional, cell-based, Homo sapiens
Method in brief: (§1)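 CEM-SS cells in RPMI 1640 without phenol red (5% FBS, 2 mM L-glutamine, gentamicin), resuspended at 1×10^5 cells/mL, infected with HIV-1 RF at MOI 0.01-0.05. Sterols dissolved in DMSO, serially diluted in medium (final DMSO ≤1%), top concentration 100 μg/mL. Incubated 6 days at 37 °C, 5% CO2. Cytoprotection read by XTT tetrazolium viability, relative to uninfected untreated controls.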

[2] = system: Human immunodeficiency virus 1; test: Inhibition of HIV-1 mediated cytotoxicity in CEM (human leukemia) cells.; assay type: functional, organism-based; settings: Human immunodeficiency virus 1, CCRF-CEM; method in brief: as §1
[3] = system: Human immunodeficiency virus 2; test: Inhibition of HIV-2 (CBL20) nediated cytotoxicity in CEM (human leukemia) cells.; settings: Human immunodeficiency virus 2, CCRF-CEM
CCRF-CEM [4] = test: Effective concentration was tested for cytoprotective effect against HIV-1 infection in CEM cells; assay type: functional, cell-based; settings: Homo sapiens; method in brief: as §1
CCRF-CEM [5] = test: Effective concentration was tested for cytoprotective effect against HIV-2 CBL 20 strain infection in CEM cells; assay type: functional, cell-based; settings: Homo sapiens
Method in brief: (§2)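 HIV-2 strain CBL20 infection of CEM cells at MOI 0.01-0.05. Sterols in DMSO, diluted in complete medium (final DMSO ≤1%), maximum 100 μg/mL. Uninfected CEM-SS controls run for toxicity. XTT viability read after 6 days in culture at 37 °C, 5% CO2. Protection expressed as percent of uninfected, untreated controls.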

CCRF-CEM [6] = test: Effective concentration for cytoprotective effect against HIV-2 CBL 20 strain infection in CEM cells; No protection of cells to HIV-induced Killing; assay type: functional, cell-based, Homo sapiens; method in brief: as §2
CCRF-CEM [7] = test: Inhibitory concentration for cytoprotective effect against HIV-1 infection in CEM cells.; assay type: functional, cell-based; settings: Homo sapiens; method in brief: as §1
CCRF-CEM [8] = test: Effective concentration for cytoprotective effect against HIV-2 infection in CEM cells; No protection of cells to HIV-induced Killing; assay type: functional, cell-based; settings: Homo sapiens
Method in brief: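 Anticytopathicity test against HIV-2 strain ROD in CEM cells at MOI 0.01-0.05. Cells were held in RPMI 1640 with 5% FBS, and sterols were given from DMSO stocks (final DMSO ≤1%), up to 100 μg/mL. Cultures ran 6 days at 37 °C. Protection from viral killing was scored as percent, with host-cell cytotoxicity assessed in parallel.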

EC50 (CCRF-CEM [4]) [µM] | EC50 (CCRF-CEM [5]) [µM] | IC50 (CCRF-CEM [7]) [µM] | SMILES | EC50 (CCRF-CEM [1]) | IC50 [2] [µM] | IC50 [3] [µM] | EC50 (CCRF-CEM [6]) | EC50 (CCRF-CEM [8]) [µM]
 |  |  | CC(C)CCC[C@@H](COS(=O)(=O)[O-])[C@H]1CCC2C3CC=C4[C@H](O)[C@H](OS(=O)(=O)[O-])[C@H](O)C[C@]4(C)C3CC[C@@]21C.[Na+].[Na+] (some centres undefined) | No protection |  |  |  | 
19 | 128 |  | CC(C)CC[C@@H](O)[C@@H](C)[C@H]1CCC2C3C[C@H](OS(=O)(=O)O)C4C[C@@H](OS(=O)(=O)O)CC[C@]4(C)C3=CC[C@@]21C (some centres undefined) |  | > 161 | > 161 |  | 
 |  |  | CC(C)C(CCOS(=O)(=O)[O-])CC[C@@H](C)[C@H]1[C@@H](O)[C@H](O)C2[C@]3(O)C[C@@H](O)[C@@]4(O)C[C@@H](O)CC[C@]4(C)C3CC[C@@]21C.[Na+] (some centres undefined) | No protection | > 164 | > 164 | No protection | 
97 |  |  | CC(C)CCC[C@@H](COS(=O)(=O)O)[C@H]1CCC2C3CC=C4C[C@H](O)[C@@H](OS(=O)(=O)O)C[C@]4(C)C3CC[C@@]21C (some centres undefined) |  | > 161 | > 161 |  | 
86 | 39 |  | C=C(C)CCC[C@@H](COS(=O)(=O)O)[C@H]1CC[C@H]2[C@@H]3CC[C@]4(O)[C@H](O)[C@H](OS(=O)(=O)O)CC[C@]4(C)[C@H]3CC[C@]12C |  | > 157 | > 157 |  | 
157 | 110 |  | CC(C)CCC[C@@H](COS(=O)(=O)O)[C@H]1CC[C@H]2[C@@H]3CCC4[C@H](O)[C@H](OS(=O)(=O)O)CC[C@]4(C)[C@H]3[C@@H](O)C[C@]12C (some centres undefined) |  | > 313 | > 157 |  | 
 |  | > 123 | CC(C)[C@H](CC[C@@H](C)[C@H]1C[C@H](OS(=O)(=O)[O-])[C@H]2[C@@H]3[C@H](O)[C@H](O)C4C[C@@H](O)CC[C@]4(C)[C@H]3CC[C@@]21C)OC1OCC(O)C(O)C1O.[Na+] (some centres undefined) | No protection |  | 69 | No protection | 
6 | 2 |  | CC(C)C(C)CC[C@@H](C)[C@H]1CC[C@H]2[C@@H]3C[C@H](OS(=O)(=O)O)C4C[C@H](OS(=O)(=O)O)[C@@H](OS(=O)(=O)O)C[C@]4(C)[C@H]3CC[C@]12C (some centres undefined) |  | 56 | 56 |  | 
6 | 3 |  | CC(CC[C@@H](C)[C@H]1CC[C@H]2[C@@H]3C[C@H](OS(=O)(=O)O)C4C[C@H](OS(=O)(=O)O)[C@@H](OS(=O)(=O)O)C[C@]4(C)[C@H]3CC[C@]12C)C(C)(C)C (some centres undefined) |  | 41 | 41 |  | 
3 | 7 |  | CCC(C)(C)C(C)CC[C@@H](C)[C@H]1CC[C@H]2[C@@H]3C[C@H](OS(=O)(=O)O)C4C[C@H](OS(=O)(=O)O)[C@@H](OS(=O)(=O)O)C[C@]4(C)[C@H]3CC[C@]12C (some centres undefined) |  | 17 | 94 |  | 
97 | 161 |  | C=C(C)CCC[C@@H](COS(=O)(=O)O)[C@H]1CC[C@H]2[C@@H]3CCC4[C@H](O)[C@H](OS(=O)(=O)O)CC[C@]4(C)[C@H]3CC[C@]12C (some centres undefined) |  | > 161 | > 161 |  | 
 |  |  | C[C@H](CCC(=O)NC(CO)CS(=O)(=O)O)[C@H]1[C@@H](O)[C@H](O)[C@H]2[C@@H]3C[C@@H](O)[C@@]4(O)C[C@@H](O)CC[C@]4(C)[C@H]3CC[C@]12C (some centres undefined) | No protection | > 174 | > 174 | No protection | 
48 |  |  | CC(C)CC[C@@H](O)[C@@H](C)[C@H]1CC[C@H]2[C@@H]3C[C@H](OS(=O)(=O)O)C4C[C@@H](OS(=O)(=O)O)CC[C@]4(C)[C@H]3CC[C@]12C (some centres undefined) |  | > 160 |  |  | 
 |  |  | CC(=O)O[C@@H]1C[C@H]2[C@@H]3C[C@H](OP(=O)([O-])OC4OC(CO)C(O)C(O)C4O)C4C[C@@H](OS(=O)(=O)[O-])CC[C@]4(C)[C@H]3CC[C@]2(C)[C@H]1[C@H](C)CCCC(C)C.[Na+].[Na+] (some centres undefined) | No protection | > 125 | > 125 |  | 13
122 | 107 |  | CC(C)CCC[C@@H](COS(=O)(=O)O)[C@H]1CC[C@H]2[C@@H]3CCC4[C@H](O)[C@H](OS(=O)(=O)O)CC[C@]4(C)[C@H]3[C@@H](O)[C@@H](O)[C@]12C (some centres undefined) |  | > 152 | > 152 |  | 
13 |  |  | CC(=O)O[C@H](CCC(C)C)[C@@H](C)[C@H]1CC[C@H]2[C@@H]3C[C@H](OS(=O)(=O)O)C4C[C@@H](OS(=O)(=O)O)CC[C@]4(C)[C@H]3CC[C@]12C (some centres undefined) |  | > 149 |  |  | 
 |  |  | CC(C)[C@H](CC[C@@H](C)[C@H]1C[C@H](OS(=O)(=O)[O-])[C@H]2[C@@H]3C[C@H](O)C4C[C@@H](O)CC[C@]4(C)[C@H]3CC[C@@]21C)OC1OCC(O)C(O)C1O.[Na+] (some centres undefined) | No protection | > 126 | > 126 | No protection | 
13 | 8 |  | CC(C)C1(CC[C@@H](C)[C@H]2CC[C@@]3(C)C4C[C@H](OS(=O)(=O)O)C5C[C@H](OS(=O)(=O)O)[C@@H](OS(=O)(=O)O)C[C@]5(C)C4=CC[C@]23C)CC1C (some centres undefined) |  | > 128 | 51 |  | 
 |  |  | COC1([C@@H]2C=C3[C@H](O)C[C@]4(O)C(CC[C@@]5(C)C4[C@@H](OS(=O)(=O)[O-])[C@H](O)[C@@H]5[C@H](C)/C=C/[C@H](CO)C(C)C)[C@@]3(C)CC2)OCC(O)C(O)C1O.[Na+] (some centres undefined) | No protection | 64 | > 64 |  | 
241 | 80 |  | CC(C)CCC[C@@H](COS(=O)(=O)O)[C@H]1CCC2C3CC=C4[C@@H](O)[C@H](OS(=O)(=O)O)CC[C@]4(C)C3CC[C@@]21C (some centres undefined) |  | > 322 | > 161 |  | 
18 | 3 |  | CC(=O)O[C@H](CCC(C)C)[C@@H](C)[C@H]1CCC2C3C[C@H](OS(=O)(=O)O)C4C[C@@H](OS(=O)(=O)O)CC[C@]4(C)C3=CC[C@@]21C (some centres undefined) |  | > 150 | > 150 |  | 
164 | > 63 |  | CC(C)CCC[C@@H](COS(=O)(=O)O)[C@H]1CC[C@H]2[C@@H]3CC[C@H]4C[C@H](OS(=O)(=O)O)CC[C@]4(C)[C@H]3CC[C@]12C |  | > 312 | > 156 |  | 
